Screening data from PubChem BioAssay.
Compounds with a hit are over-represented: about 3.1% of the library has one in this group of screens.
hERG rescue – hERG rescue from dofetilide block, primary screen, cell-based, CHO-hERG, FluxOR thallium flux, dofetilide IC70. dofetilide IC70 present. 0.51% of 310,000 active. Voltage-gated inwardly rectifying potassium channel KCNH2 (Homo sapiens), Q12809. AID 1511, 2009. activation (rescue from dofetilide block), less the hit threshold, % at 10 µM;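 active = activation above the mean of controls blocked by dofetilide plus 5 SD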;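 also: thallium influx through hERG after potassium depolarization seen as dye fluorescence rise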
KCNQ1 pot – potentiators or activators of KCNQ1 channel, primary screen, cell-based, thallium flux, high-throughput; CHO-K1 KCNQ1, thallium flux FluxOR fluorescence; active compounds read high; B-score at 10 µM; 0.35% of 310,000 active; AID 2648, 2010;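 active = fluorescence ratio B-score, a plate-corrected score, at least three library SD, with initial intensity B-score within 5 SD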
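System: CHO-K1 cells stably expressing KCNQ1 / Medium: assay buffer for compound exposure, DMSO matched across wells / Reagent: thallium- and potassium-containing depolarizing buffer / Compound: one concentration, matched DMSO / Incubation: 20 min compound pretreatment at room temperature / Measured by: kinetic FluxOR fluorescence, 10 s baseline plus 110 s post-stimulus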
KCNK3 block – human KCNK3 channel inhibitors, primary screen, CHO cells, FluxOR thallium flux, B-score; Potassium channel subfamily K member 3 (Homo sapiens), O14649; FluxOR fluorescence; active compounds read low; B-score at 10 µM; 0.84% of 340,000 active;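 active = B-score under library mean minus 4 SD, starting fluorescence ratio at most library mean plus 5 SD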;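 also: more negative B-score means stronger inhibition of thallium flux through KCNK3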
KCNK9 block – KCNK9 potassium channel inhibitors, primary screen, HEK293 cells, thallium flux; FluxOR thallium flux fluorescence; active compounds read low; 1.2% of 310,000 active; Potassium channel subfamily K member 9 (Homo sapiens), Q9NPC2; B-score at 10 µM;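 active = ratio B-score over 3 SD below the library mean, with starting fluorescence within 5 SD of its mean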;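 also: negative B-score means less thallium flux so channel inhibition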
KCNQ1 inh – inhibitors of human KCNQ1 channel, primary screen, cell-based, thallium flux, high-throughput; Potassium voltage-gated channel subfamily KQT member 1 (Homo sapiens), P51787; CHO-K1 KCNQ1, FluxOR thallium flux fluorescence; active compounds read high; B-score at 10 µM; 1.3% of 310,000 active;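 active = compounds whose thallium flux B-score, printed positive for inhibition, exceeds three library SD while starting fluorescence stays within three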;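 also: channel opened by potassium depolarization with thallium stimulus after 20 min compound exposure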
KCNK3 confirm – retest of human KCNK3 channel inhibitors, confirmation, CHO cells, FluxOR thallium flux, triplicate. ratio percent of control, % at 10 µM. FluxOR fluorescence; 0% buffer, 100% carvedilol maximal block. shares compounds with KCNK3 block. AID 651638, 2012. 99% of 2,400 active;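 active = ratio percent of control, averaged over triplicates, above buffer control mean plus 5 SD, cut at about 64% in these data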;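 also: ratio is the fluorescence rise from min to max over baseline after thallium stimulus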
KCNK3 uninduced – thallium flux inhibition in non-induced cells, primary screen, counter-screen for KCNK3 inhibitor project, cell-based, non-induced KCNK3 line, FluxOR thallium, triplicate; non-induced KCNK3 parental cells; active compounds read low; 40% of 2,400 active; thallium flux ratio (lower = more inhibition) at 10 µM; shares compounds with KCNK3 block;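 active = thallium flux ratio, averaged over three wells, more than 5 SD below the buffer control mean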;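 also: host cells are CHO cells without KCNK3 induction; ratio is peak minus trough fluorescence over baseline then normalized to buffer controls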
Starred values were filed as active, the others as inactive.

Screening Cc1cc2oc(=O)cc(CN(C)Cc3ccccc3Cl)c2cc1C returned hERG rescue -9, KCNQ1 pot inactive, KCNK3 block -10*, KCNK9 block inactive, KCNQ1 inh 6*, KCNK3 confirm 57* and KCNK3 uninduced inactive.
For Nn1c(SCC(=O)Nc2ccc3c(c2)OCCO3)nnc(CCC(=O)O)c1=O the results were hERG rescue -1, KCNQ1 pot inactive, KCNK3 block inactive, KCNK9 block inactive and KCNQ1 inh inactive.
Cc1onc(-c2ccc3c(c2)OCO3)c1-c1ccc2[nH]ccc2c1 was read as hERG rescue -21, KCNQ1 pot inactive, KCNK3 block -9.5*, KCNK9 block inactive, KCNQ1 inh inactive, KCNK3 confirm 95* and KCNK3 uninduced inactive.
Screening Cn1c(CSc2ccccc2)c(C#N)c2ccccc21 returned hERG rescue -2, KCNQ1 pot inactive, KCNK3 block -11*, KCNK9 block inactive, KCNQ1 inh inactive, KCNK3 confirm 105* and KCNK3 uninduced 0.16*.
CC(=O)c1ccc(S(=O)(=O)N2CCN(C(=O)CCC3CCCC3)CC2)cc1 was read as KCNK3 block inactive.
For Oc1ccccc1/C=N/Nc1cccc2cccnc12 the results were hERG rescue -9, KCNQ1 pot inactive, KCNK3 block -11*, KCNK9 block inactive, KCNQ1 inh inactive, KCNK3 confirm 98* and KCNK3 uninduced inactive.
Cc1oc(-c2cccc(Cl)c2)nc1CN1CCCC(C(=O)NC(C)c2ccc3c(c2)OCCO3)C1 (stereo not given) was read as hERG rescue -14, KCNQ1 pot inactive, KCNK3 block -11*, KCNK9 block inactive, KCNQ1 inh inactive, KCNK3 confirm 127* and KCNK3 uninduced 0.12*.
For CC(C)C(=O)Nc1cccc(C(=O)NCCc2ccc(S(N)(=O)=O)cc2)c1 the results were hERG rescue -10, KCNQ1 pot inactive, KCNK3 block inactive, KCNK9 block inactive and KCNQ1 inh inactive.
For Cc1cc2oc(=O)cc(CN(C)Cc3cccc(F)c3)c2cc1Cl the results were hERG rescue -11, KCNQ1 pot inactive, KCNK3 block -11*, KCNK9 block inactive, KCNQ1 inh inactive, KCNK3 confirm 100* and KCNK3 uninduced inactive.
For CC(C)(C)OC(=O)N(CCc1ccccc1)Cc1cccc(OCc2cccc(NC(=O)C3CC3)c2)c1 the results were KCNK3 block inactive.
Cc1ccc(S(=O)(=O)N(C)C)cc1NC(=O)C(C)N(C)CCOc1ccc(Cl)cc1 (stereo not given) was read as hERG rescue -10, KCNQ1 pot inactive, KCNK3 block -9.4*, KCNK9 block inactive, KCNQ1 inh inactive, KCNK3 confirm 79* and KCNK3 uninduced inactive.
For O=C(Nc1nncs1)C1CCCC1 the results were hERG rescue -5, KCNQ1 pot inactive, KCNK3 block inactive, KCNK9 block inactive and KCNQ1 inh inactive.
Screening CCOC(=O)c1c(N)c(C#N)cn1-c1ccccc1 returned hERG rescue -13, KCNQ1 pot inactive, KCNK3 block inactive, KCNK9 block inactive and KCNQ1 inh inactive.
`CC(C)(C)Nc1nc(SCc2ccccc2)nc(N2CCOCC2)n1` gave hERG rescue -8, KCNQ1 pot inactive, KCNK3 block -9.4*, KCNK9 block inactive, KCNQ1 inh inactive, KCNK3 confirm 103* and KCNK3 uninduced 0.16*.
For O=C(NCCc1nccs1)C1CCC(=O)N(Cc2cccc(C(F)(F)F)c2)C1 (stereo not given) the results were hERG rescue -2, KCNQ1 pot inactive, KCNK3 block inactive, KCNK9 block inactive and KCNQ1 inh inactive.
For FC(F)Sc1ccc(NC(=S)NC2CCCC2)cc1 the results were hERG rescue -6, KCNQ1 pot inactive, KCNK3 block -11*, KCNK9 block inactive, KCNQ1 inh inactive, KCNK3 confirm 113* and KCNK3 uninduced inactive.
Screening Cc1sc2ncnc(SCc3ccc(C(=O)O)cc3)c2c1C returned hERG rescue -5, KCNQ1 pot inactive, KCNK3 block inactive, KCNK9 block inactive and KCNQ1 inh inactive.
Screening CC(C)(C)NC(=O)c1cc(NC(=O)c2cccs2)cc(NC(=O)c2cccs2)c1 returned hERG rescue -8, KCNQ1 pot inactive, KCNK3 block -11*, KCNK9 block -7.2*, KCNQ1 inh inactive, KCNK3 confirm 100* and KCNK3 uninduced inactive.
Screening O=C(COC(=O)c1cc(S(=O)(=O)N2CCc3ccccc3C2)ccc1Cl)NCc1ccco1 returned hERG rescue -6, KCNQ1 pot inactive, KCNK3 block -9.4*, KCNK9 block inactive, KCNQ1 inh inactive, KCNK3 confirm 97* and KCNK3 uninduced inactive.
`CCCCc1nn(-c2cc(Cl)ccc2OC)c2c1C(=O)CCC2` gave hERG rescue -15, KCNQ1 pot inactive, KCNK3 block -9.2*, KCNK9 block inactive, KCNQ1 inh inactive, KCNK3 confirm 96* and KCNK3 uninduced 0.16*.
`COCCCn1c(=S)[nH]c2ncccc2c1=O` gave hERG rescue -10, KCNQ1 pot inactive, KCNK3 block inactive, KCNK9 block inactive and KCNQ1 inh inactive.
Screening Cc1cc(NC(=O)CSc2nnc(-c3ccoc3C)n2N)no1 returned hERG rescue -14, KCNQ1 pot inactive, KCNK3 block inactive, KCNK9 block inactive and KCNQ1 inh inactive.
`CSc1ccc(CN(C)C(=O)COc2ccc(C(=O)c3ccccc3)cc2)cc1` gave hERG rescue -7, KCNQ1 pot inactive, KCNK3 block -9.4*, KCNK9 block inactive, KCNQ1 inh inactive, KCNK3 confirm 101* and KCNK3 uninduced inactive.
